According to ChEMBL document CHEMBL3779767, “Identification of potent and selective MTH1 inhibitors” (Bioorg Med Chem Lett, 2016):
The source made the active and inactive calls. The calls are words filed in the database; no cut-off is given here.

What was measured:
NCI-H460 [1] = experiment: Antiproliferative activity against human NCI-H460 cells assessed as change in phenotypic response measured after prolonged treatment; assay type: functional, cell-based
[2] = test system: Serine/threonine-protein kinase B-raf (Homo sapiens), P15056 [V600E]; experiment: Inhibition of partial length human BRAF V600E mutant expressed in mammalian system at 1 uM
Serine/threonine-protein kinase B-raf (Homo sapiens), P15056 [V600E], sequence (P15056 whole entry V600E): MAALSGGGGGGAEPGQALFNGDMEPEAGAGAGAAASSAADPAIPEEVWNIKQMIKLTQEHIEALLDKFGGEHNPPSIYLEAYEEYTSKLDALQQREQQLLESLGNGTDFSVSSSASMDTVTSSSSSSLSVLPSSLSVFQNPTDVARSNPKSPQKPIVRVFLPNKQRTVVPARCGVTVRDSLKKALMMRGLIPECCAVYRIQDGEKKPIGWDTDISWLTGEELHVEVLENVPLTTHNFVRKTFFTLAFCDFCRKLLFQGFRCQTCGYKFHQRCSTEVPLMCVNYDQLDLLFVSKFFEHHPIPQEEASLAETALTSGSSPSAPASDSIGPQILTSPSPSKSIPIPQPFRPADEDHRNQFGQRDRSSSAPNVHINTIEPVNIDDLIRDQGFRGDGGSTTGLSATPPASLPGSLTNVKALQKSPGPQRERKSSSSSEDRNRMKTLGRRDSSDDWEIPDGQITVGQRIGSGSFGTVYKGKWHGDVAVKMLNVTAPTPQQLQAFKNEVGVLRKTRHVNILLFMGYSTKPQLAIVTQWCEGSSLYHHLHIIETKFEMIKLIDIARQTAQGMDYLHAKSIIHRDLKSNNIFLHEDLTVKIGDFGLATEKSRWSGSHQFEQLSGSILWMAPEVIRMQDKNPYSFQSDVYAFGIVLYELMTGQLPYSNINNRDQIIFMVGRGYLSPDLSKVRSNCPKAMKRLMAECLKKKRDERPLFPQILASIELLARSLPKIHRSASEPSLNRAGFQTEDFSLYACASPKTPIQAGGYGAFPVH
Summary of the method: (§1)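 Single-point screen within a 97-kinase profiling panel, with the test compound at 1 µM.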

[3] = molecular target: Serine/threonine-protein kinase PAK 2 (Homo sapiens) (UniProt Q13177); experiment: Inhibition of partial length human PAK2 expressed in bacterial system at 1 uM
Summary of the method: (§2)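 Single-concentration screen across a panel of 97 kinases, with the test compound at 1 uM.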

[4] = molecular target: Insulin receptor (Homo sapiens) (UniProt P06213); experiment: Inhibition of partial length human INSR expressed in mammalian system at 1 uM; summary of the method: as §1
Insulin receptor (Homo sapiens), sequence (P06213 28-758 limits assumed): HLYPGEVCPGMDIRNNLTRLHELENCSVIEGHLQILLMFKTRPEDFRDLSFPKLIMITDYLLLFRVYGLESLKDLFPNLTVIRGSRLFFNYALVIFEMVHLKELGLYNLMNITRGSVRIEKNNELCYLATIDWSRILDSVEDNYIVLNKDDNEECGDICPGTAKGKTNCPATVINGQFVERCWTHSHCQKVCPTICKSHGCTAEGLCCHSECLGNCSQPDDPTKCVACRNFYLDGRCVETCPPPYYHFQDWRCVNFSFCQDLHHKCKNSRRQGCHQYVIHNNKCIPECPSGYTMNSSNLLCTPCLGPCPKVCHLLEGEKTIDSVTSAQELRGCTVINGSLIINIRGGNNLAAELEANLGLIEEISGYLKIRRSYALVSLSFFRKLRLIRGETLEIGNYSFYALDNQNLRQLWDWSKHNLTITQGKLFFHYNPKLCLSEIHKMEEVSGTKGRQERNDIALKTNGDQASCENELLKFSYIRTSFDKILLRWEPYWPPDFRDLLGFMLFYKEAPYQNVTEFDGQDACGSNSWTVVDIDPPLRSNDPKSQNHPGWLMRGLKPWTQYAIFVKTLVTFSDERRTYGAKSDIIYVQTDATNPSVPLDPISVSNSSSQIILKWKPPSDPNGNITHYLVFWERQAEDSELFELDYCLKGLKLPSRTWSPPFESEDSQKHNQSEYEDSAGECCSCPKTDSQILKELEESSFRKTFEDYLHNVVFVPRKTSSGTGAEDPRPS
Insulin receptor (Homo sapiens), sequence (P06213 763-1382 limits assumed): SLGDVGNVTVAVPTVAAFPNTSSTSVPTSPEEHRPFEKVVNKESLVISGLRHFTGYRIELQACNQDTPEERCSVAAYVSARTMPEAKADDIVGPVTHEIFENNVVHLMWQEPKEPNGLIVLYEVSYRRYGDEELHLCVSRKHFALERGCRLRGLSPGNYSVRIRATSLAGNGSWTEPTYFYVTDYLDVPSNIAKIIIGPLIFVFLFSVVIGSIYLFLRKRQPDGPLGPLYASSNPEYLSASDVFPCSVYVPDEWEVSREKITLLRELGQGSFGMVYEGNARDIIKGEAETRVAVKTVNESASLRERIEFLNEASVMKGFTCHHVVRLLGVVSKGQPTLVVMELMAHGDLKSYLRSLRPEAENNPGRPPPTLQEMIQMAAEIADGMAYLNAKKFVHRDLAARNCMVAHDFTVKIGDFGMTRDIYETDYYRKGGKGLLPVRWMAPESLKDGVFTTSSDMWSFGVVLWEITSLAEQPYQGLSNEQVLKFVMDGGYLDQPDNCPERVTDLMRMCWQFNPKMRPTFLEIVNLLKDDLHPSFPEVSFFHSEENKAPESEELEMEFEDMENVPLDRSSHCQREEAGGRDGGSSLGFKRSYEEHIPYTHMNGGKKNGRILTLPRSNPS

[5] = molecular target: Serine/threonine-protein kinase PAK 1 (Homo sapiens) (UniProt Q13153); experiment: Inhibition of partial length human PAK1 expressed in bacterial system at 1 uM; summary of the method: as §2
[6] = molecular target: ALK tyrosine kinase receptor (Homo sapiens) (UniProt Q9UM73); experiment: Inhibition of partial length human ALK expressed in mammalian system at 1 uM; summary of the method: as §1
ALK tyrosine kinase receptor (Homo sapiens), sequence (Q9UM73 19-1620 limits assumed): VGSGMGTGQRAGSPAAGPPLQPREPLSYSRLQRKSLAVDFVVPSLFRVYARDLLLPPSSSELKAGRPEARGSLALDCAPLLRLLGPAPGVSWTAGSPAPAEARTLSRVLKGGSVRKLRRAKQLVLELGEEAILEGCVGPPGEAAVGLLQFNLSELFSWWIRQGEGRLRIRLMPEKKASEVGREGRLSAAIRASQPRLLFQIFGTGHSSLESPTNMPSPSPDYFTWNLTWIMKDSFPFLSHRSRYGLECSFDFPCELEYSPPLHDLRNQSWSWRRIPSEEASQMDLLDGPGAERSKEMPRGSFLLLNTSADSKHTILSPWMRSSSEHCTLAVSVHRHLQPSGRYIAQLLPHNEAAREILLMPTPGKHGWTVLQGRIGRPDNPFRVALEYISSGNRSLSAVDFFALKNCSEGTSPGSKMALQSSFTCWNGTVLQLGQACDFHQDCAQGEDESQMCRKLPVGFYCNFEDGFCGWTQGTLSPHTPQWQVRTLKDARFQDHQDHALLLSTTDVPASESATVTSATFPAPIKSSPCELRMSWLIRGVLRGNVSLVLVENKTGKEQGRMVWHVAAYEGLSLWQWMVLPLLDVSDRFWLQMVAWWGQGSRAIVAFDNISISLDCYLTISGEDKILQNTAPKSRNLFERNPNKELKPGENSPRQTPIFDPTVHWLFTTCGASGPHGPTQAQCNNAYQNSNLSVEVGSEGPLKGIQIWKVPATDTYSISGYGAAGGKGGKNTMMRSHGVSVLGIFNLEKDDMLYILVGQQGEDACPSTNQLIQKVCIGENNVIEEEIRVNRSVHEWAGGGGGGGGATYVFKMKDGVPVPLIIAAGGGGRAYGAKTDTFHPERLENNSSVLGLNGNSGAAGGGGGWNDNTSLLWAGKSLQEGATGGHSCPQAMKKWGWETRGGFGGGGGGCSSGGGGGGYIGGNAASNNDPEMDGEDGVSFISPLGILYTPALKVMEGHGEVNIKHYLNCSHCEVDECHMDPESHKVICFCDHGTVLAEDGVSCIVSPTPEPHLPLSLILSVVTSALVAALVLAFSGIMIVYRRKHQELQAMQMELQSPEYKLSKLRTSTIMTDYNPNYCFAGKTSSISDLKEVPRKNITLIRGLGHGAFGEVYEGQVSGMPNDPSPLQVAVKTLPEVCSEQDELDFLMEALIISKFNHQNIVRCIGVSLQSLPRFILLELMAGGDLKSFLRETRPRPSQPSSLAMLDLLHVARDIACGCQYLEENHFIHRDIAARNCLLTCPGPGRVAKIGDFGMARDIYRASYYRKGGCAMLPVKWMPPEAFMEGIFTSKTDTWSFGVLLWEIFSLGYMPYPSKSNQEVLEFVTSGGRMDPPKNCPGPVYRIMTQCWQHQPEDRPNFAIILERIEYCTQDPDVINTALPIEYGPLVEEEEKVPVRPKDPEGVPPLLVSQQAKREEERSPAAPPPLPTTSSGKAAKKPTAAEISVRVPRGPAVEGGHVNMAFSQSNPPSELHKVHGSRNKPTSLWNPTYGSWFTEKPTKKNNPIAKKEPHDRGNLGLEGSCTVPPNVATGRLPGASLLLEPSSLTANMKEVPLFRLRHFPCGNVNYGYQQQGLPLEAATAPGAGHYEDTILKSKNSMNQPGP

NCI-H460 [7] = experiment: Antiproliferative activity against human NCI-H460 cells assessed as change in phenotypic response up to 50 uM; assay type: functional, cell-based
[8] = molecular target: Mitogen-activated protein kinase 3 (Homo sapiens) (UniProt P27361); experiment: Inhibition of partial length human ERK1 expressed in bacterial system at 1 uM; summary of the method: as §1
Mitogen-activated protein kinase 3 (Homo sapiens), sequence (P27361 whole entry): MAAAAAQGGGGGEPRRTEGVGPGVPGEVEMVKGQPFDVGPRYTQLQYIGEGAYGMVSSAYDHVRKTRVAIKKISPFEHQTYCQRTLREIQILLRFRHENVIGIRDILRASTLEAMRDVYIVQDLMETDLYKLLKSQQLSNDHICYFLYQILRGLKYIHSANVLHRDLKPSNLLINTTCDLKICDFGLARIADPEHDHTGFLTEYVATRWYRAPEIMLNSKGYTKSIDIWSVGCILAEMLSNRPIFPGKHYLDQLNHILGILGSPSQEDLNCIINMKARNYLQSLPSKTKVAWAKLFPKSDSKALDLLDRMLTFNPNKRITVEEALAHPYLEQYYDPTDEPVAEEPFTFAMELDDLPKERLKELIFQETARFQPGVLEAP

U2OS = experiment: Antiproliferative activity against human U2OS cells assessed as change in phenotypic response measured after prolonged treatment; assay type: functional, cell-based
MRC5 = experiment: Cytotoxicity against human MRC5 cells assessed as change in phenotypic response measured after prolonged treatment; assay type: cell-based
[9] = molecular target: Serine/threonine-protein kinase PLK3 (Homo sapiens) (UniProt Q9H4B4); experiment: Inhibition of partial length human PLK3 expressed in mammalian system at 1 uM; summary of the method: as §2
Serine/threonine-protein kinase PLK3 (Homo sapiens), sequence (Q9H4B4 whole entry, looked up): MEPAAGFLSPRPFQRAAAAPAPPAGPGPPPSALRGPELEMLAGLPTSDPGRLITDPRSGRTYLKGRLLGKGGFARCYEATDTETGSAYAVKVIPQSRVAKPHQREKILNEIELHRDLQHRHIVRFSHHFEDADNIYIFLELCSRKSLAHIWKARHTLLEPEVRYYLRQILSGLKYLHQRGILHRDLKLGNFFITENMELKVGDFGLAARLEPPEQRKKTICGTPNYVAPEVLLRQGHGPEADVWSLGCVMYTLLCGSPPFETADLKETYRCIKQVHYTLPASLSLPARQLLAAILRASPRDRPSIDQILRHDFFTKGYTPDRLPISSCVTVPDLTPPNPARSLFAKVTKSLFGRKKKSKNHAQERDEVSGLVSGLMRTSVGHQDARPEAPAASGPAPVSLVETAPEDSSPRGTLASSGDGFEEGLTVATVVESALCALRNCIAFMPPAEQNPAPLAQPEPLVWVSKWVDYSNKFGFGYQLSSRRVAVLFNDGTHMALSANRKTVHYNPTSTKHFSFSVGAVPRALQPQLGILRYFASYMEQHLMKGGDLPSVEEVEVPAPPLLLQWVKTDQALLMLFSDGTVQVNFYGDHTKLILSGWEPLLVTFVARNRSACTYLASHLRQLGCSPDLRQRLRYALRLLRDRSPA

SAOS-2 = experiment: Antiproliferative activity against human Saos2 cells assessed as change in phenotypic response measured after prolonged treatment; assay type: functional, cell-based
[10] = molecular target: Hepatocyte growth factor receptor (Homo sapiens) (UniProt P08581); experiment: Inhibition of partial length human MET expressed in bacterial system at 1 uM; summary of the method: as §2
[11] = molecular target: Tyrosine-protein kinase ZAP-70 (Homo sapiens) (UniProt P43403); experiment: Inhibition of partial length human ZAP70 expressed in mammalian system at 1 uM; summary of the method: as §2

For `Cc1cnc(N)nc1OCC(C)(C)CO`, the Activity (NCI-H460 [1]) was “inactive”, the inhibition [2] was “inactive” and the inhibition [3] was “inactive”. The inhibition [4] was “inactive”, the inhibition [5] was “inactive” and the inhibition [6] was “inactive”. For the same compound, the Activity (NCI-H460 [7]) was “inactive”, the inhibition [8] was “inactive” and the Activity (U2OS) was “inactive”. For the same compound, the Activity (MRC5) was “Non-toxic”, the inhibition [9] was “inactive” and the Activity (SAOS-2) was “inactive”. For the same compound, the inhibition [10] was “inactive” and the inhibition [11] was “inactive”.
